Assay results gathered from unrelated publications.
Lines come from different studies, so protocols differ.
Sialidase-4: Sialidase-4 (Homo sapiens, UniProt Q8WWR8)
ALOX15: Polyunsaturated fatty acid lipoxygenase ALOX15 (ALOX15, Homo sapiens, UniProt P16050)
ache: Acetylcholinesterase (ache, Electrophorus electricus, UniProt O42275)

CCCC[C@H]1C(=O)N(C)[C@@H](CCCC)C(=O)N[C@@H](CCCCNC(=O)CN2CCN(CC(=O)O)CCN(CC(=O)O)CC2)C(=O)N[C@H](C(=O)NCC(N)=O)CSCC(=O)N[C@@H](Cc2ccc(O)cc2)C(=O)N(C)[C@@H](C)C(=O)N[C@@H](CC(N)=O)C(=O)N2CCC[C@H]2C(=O)N[C@@H](Cc2c[nH]cn2)C(=O)N[C@@H](CCC(=O)O)C(=O)N2C[C@H](O)C[C@H]2C(=O)N[C@@H](Cc2c[nH]c3ccccc23)C(=O)N[C@@H](CO)C(=O)N[C@@H](Cc2cn(CC(=O)O)c3ccccc23)C(=O)N1C  IC50 (Programmed cell death 1 ligand 1 (CD274, Homo sapiens, UniProt Q9NZQ7); ligand displacement; radioligand): 0.00245 µM
CN(C(=O)CC(C)(C)C)[C@H]1[C@H]([C@H](O)[C@H](O)CO)OC(C(=O)O)=C[C@@H]1O  IC50 (Sialidase-4; enzyme activity; inhibitor): > 500 µM
CCOC(=O)c1ccccc1-c1c2ccc(=O)cc-2oc2cc(OCCCNc3c(-c4ccc(Cl)cc4)nc4ccccn34)ccc12  IC50 (ALOX15; enzyme activity; inhibitor; absorbance): 78.7 µM
Fc1ccc(-c2nnc(-c3ccc(OCc4cn(Cc5ccc(Cl)cc5)nn4)cc3)o2)cc1  IC50 (ache; enzyme activity; inhibitor; Ellman): > 100 µM
CC(C)Cc1cn([C@H]2[C@H]([C@H](O)[C@H](O)CO)OC(C(=O)O)=C[C@@H]2O)nn1  IC50 (Sialidase-4; enzyme activity; inhibitor): > 500 µM
COc1cc(/C=C/C(=O)NC2CCN(Cc3ccccc3)CC2)ccc1OC(=O)N1CCCC1  IC50 (ache; enzyme activity; inhibitor; Ellman): 3.1 µM
CCCCCCN[C@H]1[C@H]([C@H](O)[C@H](O)CO)OC(C(=O)O)=C[C@@H]1O  IC50 (Sialidase-4; enzyme activity; inhibitor): > 500 µM
CC(C)(C)OC(=O)NC1CCCN(C(=O)/C=C/c2ccc([N+](=O)[O-])cc2)C1 (stereo not drawn)  IC50 (ache; enzyme activity; inhibitor; Ellman): > 50 µM
COc1cc(CCC(=O)N2CCC(Cc3ccccc3)CC2)ccc1OC(=O)N(c1ccccc1)c1ccccc1  IC50 (ache; enzyme activity; inhibitor; Ellman): 10.5 µM
CC(C)CCC(=O)N[C@H]1[C@H]([C@H](O)[C@H](O)CO)OC(C(=O)O)=C[C@@H]1O  IC50 (Sialidase-4; enzyme activity; inhibitor): 270 µM
CCOC(=O)c1ccccc1-c1c2ccc(=O)cc-2oc2cc(OCCCNc3c(C4CCCCCC4)nc4ccccn34)ccc12  IC50 (ALOX15; enzyme activity; inhibitor; absorbance): > 100 µM
O=C(N1CCC2(CC1)C[C@H](CN1CCCCS1(=O)=O)CCO2)C1(c2ccccc2)CCCC1  IC50 (ATP-dependent RNA helicase DDX3X (DDX3X, Homo sapiens, UniProt O00571); ATPase activity; inhibitor): > 50 µM
CN1CC[C@@]2(C)c3cc(OC(=O)Nc4ccccc4)ccc3N(C)[C@@H]12  IC50 (Aldehyde dehydrogenase 1A1 (ALDH1A1, Homo sapiens, UniProt P00352); enzyme activity; inhibitor; fluorescence): < 10 µM
CCCCCCCCCC(=O)N[C@@H](CCCN=C(N)N)C(=O)N[C@H](C(=O)N[C@@H](CCCCN)C(=O)N[C@@H](CCCN=C(N)N)C(=O)CCl)C(C)C  IC50 (Furin (FURIN, Homo sapiens, UniProt P09958); enzyme activity; inhibitor): 0.00296 µM
COc1ccc(-c2nnc(-c3ccc(OCc4cn(Cc5ccc(Br)cc5)nn4)cc3)o2)cc1  IC50 (ache; enzyme activity; inhibitor; Ellman): > 100 µM
CCOC(=O)c1ccccc1-c1c2ccc(=O)cc-2oc2cc(OCCCNc3c(-c4ccc(OC(C)=O)cc4)nc4ccccn34)ccc12  IC50 (ALOX15; enzyme activity; inhibitor; absorbance): > 100 µM
O=C(/C=C/c1ccc(OC(=O)N2CCCC2)cc1)NC1CCN(Cc2ccccc2)CC1  IC50 (ache; enzyme activity; inhibitor; Ellman): 4.5 µM
CCN[C@H]1[C@H]([C@H](O)[C@H](O)CO)OC(C(=O)O)=C[C@@H]1O  IC50 (Sialidase-4; enzyme activity; inhibitor): > 500 µM
